The subject of series [1] is B16-F10. Description: Induction of apoptosis in mouse B16F10 cells assessed as necrotic cells at 35 nM after 48 hrs by Annexin V-FITC/propidium iodide staining based flow cytometry (reference value: 5.48%). It counts as functional. Background: Flow cytometry measures light scatter and fluorescence of single cells or particles in a stream.
For series [2], the system named is B16-F10. As to the kind of experiment: Induction of apoptosis in mouse B16F10 cells assessed as apoptotic cells after 48 hrs by Annexin V-FITC/propidium iodide staining based flow cytometry.
For series [3], the system named is B16-F10. Description: Antiproliferative activity against mouse B16F10 cells at 35 to 75 nM after 48 hrs by Cyto Tracker red dye based flow cytometry. The series is classed as functional, cell-based. The procedure, abridged: (§1)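 B16-F10 cells (Iscove's medium, 10% heat-inactivated FBS, 37 °C, 5% CO2) exposed to compound or DMSO for 48 h, stained with CytoTrack Red 628/643 and analysed by flow cytometry. Proliferation index (average number of cells that an initial cell became) expressed as fold change over DMSO control; n = 3; one-way ANOVA with Tukey post-test.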

For series [4], the system named is MCF7. As to the kind of experiment: Induction of apoptosis in human MCF7 cells assessed as late apoptotic cells at 10 uM after 48 hrs by Annexin V-FITC/propidium iodide staining based flow cytometry (reference value: 8.84%). The series is classed as functional. An outline of the steps: (§2)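 HEK293T (DMEM with 10% FBS) or MCF7 (DMEM/Ham's F-12 1:1, 10% FBS) cells treated 48 h with 10 μM compound or DMSO. Staining with Alexa Fluor 488 annexin V plus 5 μg/ml PI in HEPES/NaCl/CaCl2 binding buffer; 10,000 cells per sample read by flow cytometry; n = 3, mean ± S.E.M.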

Series [5] has as its system B16-F10. As to the kind of experiment: Induction of apoptosis in mouse B16F10 cells assessed as late apoptotic cells at 75 nM after 48 hrs by Annexin V-FITC/propidium iodide staining based flow cytometry (reference value: 13.54%). The series is classed as functional.
In series [6] the test system is MCF7. Description: Induction of apoptosis in human MCF7 cells assessed as necrotic cells at 10 uM after 48 hrs by Annexin V-FITC/propidium iodide staining based flow cytometry (reference value: 5.42%). It counts as functional. An outline of the steps: as §2
The subject of series [7] is HEK-293T. As to the kind of experiment: Induction of apoptosis in HEK293T cells assessed as necrotic cells at 10 uM after 48 hrs by Annexin V-FITC/propidium iodide staining based flow cytometry (reference value: 8.09%). It counts as cell-based. The note with it: human. An outline of the steps:
as §2

Series [8] concerns B16-F10. Description: Induction of apoptosis in mouse B16F10 cells assessed as late apoptotic cells at 10 uM after 48 hrs by Annexin V-FITC/propidium iodide staining based flow cytometry (reference value: 7.39%). It counts as functional.
For series [9], the system named is MCF7. As to the kind of experiment: Induction of apoptosis in human MCF7 cells at 10 uM after 48 hrs by Annexin V-FITC/propidium iodide staining based flow cytometry. The series is classed as functional, cell-based. An outline of the steps: as §2
Series [10] has as its system HEK-293T. As to the kind of experiment: Induction of apoptosis in HEK293T cells assessed as late apoptotic cells at 10 uM after 48 hrs by Annexin V-FITC/propidium iodide staining based flow cytometry (reference value: 2.07%). It counts as cell-based. The note with it: human. An outline of the steps:
as §2

Series [11] has as its system B16-F10. As to the kind of experiment: Induction of apoptosis in mouse B16F10 cells assessed as live cells at 75 nM after 48 hrs by Annexin V-FITC/propidium iodide staining based flow cytometry (reference value: 79.55%). It counts as functional.
Series [12] deals with MCF7. As to the kind of experiment: Induction of apoptosis in human MCF7 cells assessed as live cells at 10 uM after 48 hrs by Annexin V-FITC/propidium iodide staining based flow cytometry (reference value: 82.58%). It counts as functional. An outline of the steps:
as §2

In series [13] the test system is HEK-293T. As to the kind of experiment: Induction of apoptosis in HEK293T cells assessed as early apoptotic cells at 10 uM after 48 hrs by Annexin V-FITC/propidium iodide staining based flow cytometry (reference value: 7.41%). The settings on record: human. The series is classed as cell-based. The procedure, abridged: as §2
The subject of series [14] is B16-F10. As to the kind of experiment: Induction of apoptosis in mouse B16F10 cells assessed as late apoptotic cells at 35 nM after 48 hrs by Annexin V-FITC/propidium iodide staining based flow cytometry (reference value: 13.54%). The series is classed as functional.
Series [15] deals with T1, Monoglyceride lipase (Mus musculus) (UniProt O35678).
T1 sequence (whole entry): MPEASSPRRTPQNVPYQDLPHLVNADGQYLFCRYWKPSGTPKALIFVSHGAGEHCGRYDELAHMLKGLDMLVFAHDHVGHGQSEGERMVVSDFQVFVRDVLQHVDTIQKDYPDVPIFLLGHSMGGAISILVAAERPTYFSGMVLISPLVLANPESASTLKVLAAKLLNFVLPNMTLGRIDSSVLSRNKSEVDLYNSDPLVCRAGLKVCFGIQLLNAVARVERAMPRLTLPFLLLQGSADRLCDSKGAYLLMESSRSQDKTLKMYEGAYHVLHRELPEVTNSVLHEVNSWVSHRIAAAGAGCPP
As to the kind of experiment: Inhibition of MAGL in mouse B16-F10 intact cells at 10 uM using 7-HRA as substrate preincubated for 6 hrs followed by substrate addition by fluorescence assay. It counts as cell-based. The procedure, abridged:
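Intact B16-F10 cells cultured 6 h with compound or DMSO, homogenised 30 min at 4 °C in lysis buffer and spun 1,500 × g 5 min. 1 μg lysate assayed with 10 μM 7-HRA (ex 571/em 588 nm); 5-min values reported; mean ± SEM, n = 3.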

Series [16] has as its system B16-F10. As to the kind of experiment: Induction of apoptosis in mouse B16F10 cells assessed as necrotic cells at 10 uM after 48 hrs by Annexin V-FITC/propidium iodide staining based flow cytometry (reference value: 2.62%). It counts as functional.
For series [17], the system named is B16-F10. Description: Induction of apoptosis in mouse B16F10 cells assessed as early apoptotic cells at 35 nM after 48 hrs by Annexin V-FITC/propidium iodide staining based flow cytometry (reference value: 1.43%). The series is classed as functional.
Series [18] relates to MCF7. Description: Induction of apoptosis in human MCF7 cells assessed as early apoptotic cells at 10 uM after 48 hrs by Annexin V-FITC/propidium iodide staining based flow cytometry (reference value: 3.16%). It counts as functional. The procedure, abridged:
as §2

For the next series, the target named is T2, Monoglyceride lipase (Homo sapiens, UniProt Q99685).
T2 sequence (Q99685 whole entry): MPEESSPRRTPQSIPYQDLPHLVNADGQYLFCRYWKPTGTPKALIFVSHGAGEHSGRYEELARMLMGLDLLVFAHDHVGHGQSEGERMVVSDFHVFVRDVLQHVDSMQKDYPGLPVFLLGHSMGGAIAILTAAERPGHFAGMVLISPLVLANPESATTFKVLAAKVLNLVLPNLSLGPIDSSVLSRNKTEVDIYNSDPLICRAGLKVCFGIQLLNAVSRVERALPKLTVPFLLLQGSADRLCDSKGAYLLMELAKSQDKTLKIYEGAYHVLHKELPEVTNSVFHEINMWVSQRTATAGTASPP
Description: Inhibition of recombinant human MAGL using 7-HRA as substrate preincubated for 60 mins followed by substrate addition by fluorescence assay. The settings on record: read-out: IC50.

The subject of series [19] is B16-F10. As to the kind of experiment: Antiproliferative activity against mouse B16F10 cells at 10 uM after 48 hrs by Cyto Tracker red dye based flow cytometry. It counts as functional, cell-based. The procedure, abridged: as §1
Series [20] relates to B16-F10. Description: Induction of apoptosis in mouse B16F10 cells assessed as live cells at 35 nM after 48 hrs by Annexin V-FITC/propidium iodide staining based flow cytometry (reference value: 79.55%). It counts as functional.
The test system of series [21] is B16-F10. Description: Induction of apoptosis in mouse B16F10 cells assessed as early apoptotic cells at 10 uM after 48 hrs by Annexin V-FITC/propidium iodide staining based flow cytometry (reference value: 1.75%). The series is classed as functional.

SMILES strings stand for the structures. Calls of active or inactive are those of the source. The calls are words filed in the database; no cut-off is given here.

For `O=C(Nc1cccc(-c2ccc(C(F)(F)F)cc2)c1)OCc1ccco1`, the Activity in the series with B16-F10 [1] was 2.62%; in the series with B16-F10 [2] it was “Dose-dependent effect”; in the series on MCF7 [4], 25.63%; with B16-F10 [5], 30.39%; with MCF7 [6], 5.33%; in the series on HEK-293T [7], 8.4%. Further, the Activity in the series with B16-F10 [8] amounted to 64.08%; with HEK-293T [10], 2.1%; in the series with B16-F10 [11] it was 62.84%; with MCF7 [12], 60.27%; in the series with HEK-293T [13], 8.13%; in the series on B16-F10 [14], 29.37%. The Activity with B16-F10 [16] is recorded as 14.25%; with B16-F10 [17] it was 1.9%; with MCF7 [18], 8.77%; in the series on B16-F10 [20], 66.12%; with B16-F10 [21], 3.87%. For the same compound, the result in the series on B16-F10 [3], in the series on MCF7 [9] and in the series with B16-F10 [19] was Active. For the same compound, the inhibition result in series [15] is “Active”. In addition, the IC50 – broadly, the concentration needed to halve the response being measured – on Monoglyceride lipase stood at 6.7 µM.

The record behind these values is ChEMBL document CHEMBL4219238, “Design, synthesis, molecular modelling and in vitro cytotoxicity analysis of novel carbamate derivatives as inhibitors of Monoacylglycerol lipase” (Bioorg Med Chem, 2018).
